Screening results deposited in PubChem BioAssay by The Scripps Research Institute Molecular Screening Center.
The list is not random: actives were taken first. Their share in the collection is about 4.6%.
TAAR1 agonist: agonists of human TAAR1; activation, % at 3 µM; Q96RJ0; actives 0.99% (n = 360,000); AID 624467; CHO RD-HGA16 TAAR1, Fluo-8 calcium fluorescence; vehicle wells 0%, saturating PEA agonist 100%;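 active = activation above the mean activation of all test compounds in the run plus 3 SD, cut at about 38% in these data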
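Test system: RD-HGA16 (CHO) cells co-expressing Gα16 and hTAAR1; dosing: one-point dosing at 3 µM (nominal); timing: 17-24 h seeding, 75 min 37 °C dye, 30 min RT; signal: kinetic Fluo-8 calcium fluorescence; read-out basis: % activation relative to PEA EC100 response; controls: DMSO and PEA EC100; replicates: n 1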
TAAR1 antag: antagonists of human TAAR1. Q96RJ0. CHO RD-HGA16 TAAR1, Fluo-8 calcium fluorescence, antagonist. inhibition, % at 3 µM. actives 1.5% (n = 360,000). AID 624466;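 active = inhibition above a per-plate cutoff, the mean inhibition of test compounds on that plate plus 3 SD, cut at about 49% in these data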;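 also: 0% = DMSO plus EC80 beta-PEA response and 100% = DMSO alone without agonist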
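Assay system: CHO-derived RD-HGA16 cells stably expressing human TAAR1 plus Gα16. Timing: 140 s kinetic read after compound, 140 s after agonist. Technique: kinetic Fluo-8 calcium fluorescence measurement. Measure: % inhibition of agonist calcium response.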
CHO parental Ca: signal in parental CHO cells, OX1R antagonist counter-screen; parental CHO-K1, ATP-induced calcium, Fluo-8 fluorescence; inhibition, % at 5.6 µM; actives 0.63% (n = 330,000); AID 463079;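 active = inhibition above that plate's mean sample inhibition plus 3 SD, cut at about 26% in these data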;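 also: 0% = ATP-challenged DMSO wells and 100% = DMSO wells without ATP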
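Test system: untransfected parental CHO cell line; also added: ATP stimulus; dosing: 5.6 µM, single dose; signal: calcium-sensitive Fluo-8 fluorescence; measure: percent inhibition of ATP-evoked calcium rise, normalized to controls; benchmarks: low control ATP plus DMSO, high control DMSO only; replication: one well per compound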
OX1R antag-1: blocks the human orexin 1 receptor; actives 1.8% (n = 330,000); OX1R-expressing cells, FRET antagonist read-out; AID 485270; O43613; inhibition, % at 6.6 µM; in the data active = inhibition mostly above about 38%, no sharp cut-off; inactive = mostly below about 40%;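 also: 0% = agonist challenge alone and 100% = reference antagonist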
Target sequence (O43613 whole entry, looked up): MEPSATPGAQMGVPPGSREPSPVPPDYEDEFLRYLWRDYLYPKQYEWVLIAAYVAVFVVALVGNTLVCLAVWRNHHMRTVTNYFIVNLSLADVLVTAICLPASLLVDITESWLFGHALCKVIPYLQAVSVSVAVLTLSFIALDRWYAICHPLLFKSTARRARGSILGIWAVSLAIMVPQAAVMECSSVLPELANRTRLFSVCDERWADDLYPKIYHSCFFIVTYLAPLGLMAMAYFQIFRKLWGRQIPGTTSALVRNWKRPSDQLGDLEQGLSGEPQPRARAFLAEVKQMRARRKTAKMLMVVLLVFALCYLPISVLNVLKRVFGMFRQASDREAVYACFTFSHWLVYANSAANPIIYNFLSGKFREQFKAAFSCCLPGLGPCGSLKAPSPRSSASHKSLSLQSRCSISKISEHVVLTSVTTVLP
GPR7 antag: antagonists of human GPR7 (neuropeptides B/W receptor 1); P48145; actives 1.1% (n = 290,000); GPR7-expressing cells, fluorescence antagonist assay; inhibition, % at 4.4 µM; in the data active = inhibition above about 16%, passing the limit was not always enough;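 also: cells stimulated with the agonist NPW; 0% = agonist with vehicle and 100% = vehicle without agonist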
OX1R antag-2: antagonists of human orexin 1 receptor. O43613. CHO/OX1R cells, Fluo-8 calcium fluorescence, orexin A. inhibition, % at 5 µM. actives 0.43% (n = 330,000);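 active = inhibition above its plate's threshold, mean inhibition of all tested compounds on the plate plus 3 SD, cut at about 37% in these data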;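 also: 0% = orexin A challenge wells and 100% = SB-334867-A antagonist wells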
Numbers without * were called inactive; ! = a repeat was not active.

Screening O=C1/C(=C/c2ccncc2)N2CCC1CC2 returned TAAR1 agonist 0, TAAR1 antag -13, CHO parental Ca 2, OX1R antag-1 30, GPR7 antag 12 and OX1R antag-2 -5.
`CC(C)(C)c1cc(C=C(C#N)C#N)cc(C(C)(C)C)c1O` gave TAAR1 agonist 1, TAAR1 antag 37, CHO parental Ca -5, OX1R antag-1 44* and OX1R antag-2 -12.
`CC(C)(C)C(=O)N1Cc2cc(-c3cccc(F)c3)ccc2-n2nncc2C1` gave TAAR1 agonist 0 and TAAR1 antag 6.
CCOc1ccc(-c2c(C)n(-c3ccc(OCC)cc3)c3[n+]2CCCCC3)cc1 was read as TAAR1 agonist 5, TAAR1 antag -21, CHO parental Ca 40*, OX1R antag-1 26, GPR7 antag 46* and OX1R antag-2 -2.
CC/C(=C\C=C\[C@@H]1C=C[C@@H]2CCC[C@H]2[C@@H]1C(=O)c1ccc[nH]1)[C@@H]1O[C@@H]([C@@H](C)C(=O)O)CC[C@@H]1C was read as CHO parental Ca 48*, OX1R antag-1 10, GPR7 antag 10 and OX1R antag-2 25.
Screening CCC(c1nnnn1-c1ccc2c(c1)OCCO2)N1CCC(n2c(=O)[nH]c3ccccc32)CC1 (centres undefined) returned TAAR1 agonist 18 and TAAR1 antag 66*.
Cc1cccc(C)c1-n1nnnc1C(C1CC1)N1CCC2(CC1)C(=O)NCN2c1ccccc1 (centres undefined) was read as TAAR1 agonist 11 and TAAR1 antag 50*.
Screening C=CCn1c(O)c(C(C)=NCCc2ccccc2)c(=O)[nH]c1=O returned TAAR1 agonist 40*, TAAR1 antag 13, CHO parental Ca -16, OX1R antag-1 5, GPR7 antag -1 and OX1R antag-2 -1.
FC(F)(F)Oc1ccc(NC2=NCCCS2)cc1 was read as TAAR1 agonist 4, TAAR1 antag -17, CHO parental Ca -15, OX1R antag-1 -5, GPR7 antag -13 and OX1R antag-2 -20.
For CN1C(=O)NC(=O)C(C)(C2=CCCCC2)C1=O (centres undefined) the results were TAAR1 agonist 0, TAAR1 antag 2, CHO parental Ca -21, OX1R antag-1 14 and OX1R antag-2 -16.
For CN1CCc2cccc(Cl)c2CC1 the results were TAAR1 agonist 102*, TAAR1 antag 86*, CHO parental Ca -4, OX1R antag-1 11 and OX1R antag-2 -2.
Screening CCOc1ccc(-n2c(-c3ccoc3)nc3ccccc3c2=O)cc1 returned TAAR1 agonist 7, TAAR1 antag 5, CHO parental Ca -13, OX1R antag-1 22, GPR7 antag 4 and OX1R antag-2 -21.
`COc1ccc(C(O)(c2ccccc2)c2ccncc2)cc1` (centres undefined) gave TAAR1 agonist -2 and TAAR1 antag -21.
`C=C1C(O)[C@@H]2O[C@]3(CC[C@H](/C=C/C(C)[C@@H]4CC(C)=CC5(O[C@H](C[C@@](C)(O)C(=O)O)CCC5O)O4)O3)CC[C@H]2O[C@@H]1C(O)CC(C)[C@H]1OC2(CCCCO2)CCC1C` (some centres undefined) gave CHO parental Ca -10, OX1R antag-1 50* and OX1R antag-2 34.
`CCN(C(=O)COC(=O)C(O)(c1ccccc1)c1ccccc1)c1c(N)n(Cc2ccccc2)c(=O)[nH]c1=O` gave TAAR1 agonist 3 and TAAR1 antag -15.
Screening COc1ccc(-c2cc(=NCC(=O)O)c3ccccc3o2)cc1 returned CHO parental Ca -26, OX1R antag-1 64*, GPR7 antag 5 and OX1R antag-2 -19.
For O=C(c1ccc(Cl)cc1)C1CCCN(Cc2ccc3ncccc3c2)C1 (centres undefined) the results were TAAR1 agonist 3, TAAR1 antag -42, CHO parental Ca -3, OX1R antag-1 13, GPR7 antag 9 and OX1R antag-2 -24.
